{"source": "ChEMBL document CHEMBL4251616", "about": "“Multifunctional thiosemicarbazones and deconstructed analogues as a strategy to study the involvement of metal chelation, Sigma-2 (σ2) receptor and P-gp protein in the cytotoxic action: In vitro and in vivo activity in pancreatic tumors” (Eur J Med Chem, 2018)", "key": {"[1]": {"assay": "Cytotoxicity against mouse Kp02 cells after 48 hrs by MTT assay", "format": "functional, cell-based", "how_it_was_run": "(§1)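 Pancreatic lines kept at 37 °C, 5% CO2. AsPC1, BxPC3 and Panc02 grown in RPMI with 10% FBS. MIAPaCa2 in DMEM with 10% FBS and 2.5% horse serum. PANC1 in DMEM with 10% FBS. KCKO in RPMI with 10% FBS plus pyruvate, HEPES and glutamine. KP02 in DMEM/F12 with 10% FBS.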"}, "Panc02": {"tested_on": "Panc02", "assay": "Cytotoxicity against mouse Panc02 cells after 48 hrs by MTT assay", "format": "functional, cell-based", "settings": "Panc02, 48 h", "how_it_was_run": "as §1"}, "MIA PaCa-2": {"tested_on": "MIA PaCa-2", "assay": "Cytotoxicity against human MIAPaCa2 cells after 48 hrs by MTT assay", "format": "functional, cell-based", "settings": "MIA PaCa-2, 48 h", "how_it_was_run": "as §1"}, "[2]": {"assay": "Cytotoxicity against mouse KCKO cells after 48 hrs by MTT assay", "format": "functional, cell-based", "how_it_was_run": "as §1"}, "ASPC1": {"tested_on": "ASPC1", "assay": "Cytotoxicity against human AsPC1 cells after 48 hrs by MTT assay", "format": "functional, cell-based", "settings": "ASPC1, 48 h", "how_it_was_run": "as §1"}, "BXPC-3": {"tested_on": "BXPC-3", "assay": "Cytotoxicity against human BxPC3 cells after 48 hrs by MTT assay", "format": "functional, cell-based", "settings": "BXPC-3, 48 h", "how_it_was_run": "as §1"}, "[3]": {"biological_target": "ATP-dependent translocase ABCB1 (Homo sapiens, UniProt P08183)", "sequence (P08183 whole entry)": "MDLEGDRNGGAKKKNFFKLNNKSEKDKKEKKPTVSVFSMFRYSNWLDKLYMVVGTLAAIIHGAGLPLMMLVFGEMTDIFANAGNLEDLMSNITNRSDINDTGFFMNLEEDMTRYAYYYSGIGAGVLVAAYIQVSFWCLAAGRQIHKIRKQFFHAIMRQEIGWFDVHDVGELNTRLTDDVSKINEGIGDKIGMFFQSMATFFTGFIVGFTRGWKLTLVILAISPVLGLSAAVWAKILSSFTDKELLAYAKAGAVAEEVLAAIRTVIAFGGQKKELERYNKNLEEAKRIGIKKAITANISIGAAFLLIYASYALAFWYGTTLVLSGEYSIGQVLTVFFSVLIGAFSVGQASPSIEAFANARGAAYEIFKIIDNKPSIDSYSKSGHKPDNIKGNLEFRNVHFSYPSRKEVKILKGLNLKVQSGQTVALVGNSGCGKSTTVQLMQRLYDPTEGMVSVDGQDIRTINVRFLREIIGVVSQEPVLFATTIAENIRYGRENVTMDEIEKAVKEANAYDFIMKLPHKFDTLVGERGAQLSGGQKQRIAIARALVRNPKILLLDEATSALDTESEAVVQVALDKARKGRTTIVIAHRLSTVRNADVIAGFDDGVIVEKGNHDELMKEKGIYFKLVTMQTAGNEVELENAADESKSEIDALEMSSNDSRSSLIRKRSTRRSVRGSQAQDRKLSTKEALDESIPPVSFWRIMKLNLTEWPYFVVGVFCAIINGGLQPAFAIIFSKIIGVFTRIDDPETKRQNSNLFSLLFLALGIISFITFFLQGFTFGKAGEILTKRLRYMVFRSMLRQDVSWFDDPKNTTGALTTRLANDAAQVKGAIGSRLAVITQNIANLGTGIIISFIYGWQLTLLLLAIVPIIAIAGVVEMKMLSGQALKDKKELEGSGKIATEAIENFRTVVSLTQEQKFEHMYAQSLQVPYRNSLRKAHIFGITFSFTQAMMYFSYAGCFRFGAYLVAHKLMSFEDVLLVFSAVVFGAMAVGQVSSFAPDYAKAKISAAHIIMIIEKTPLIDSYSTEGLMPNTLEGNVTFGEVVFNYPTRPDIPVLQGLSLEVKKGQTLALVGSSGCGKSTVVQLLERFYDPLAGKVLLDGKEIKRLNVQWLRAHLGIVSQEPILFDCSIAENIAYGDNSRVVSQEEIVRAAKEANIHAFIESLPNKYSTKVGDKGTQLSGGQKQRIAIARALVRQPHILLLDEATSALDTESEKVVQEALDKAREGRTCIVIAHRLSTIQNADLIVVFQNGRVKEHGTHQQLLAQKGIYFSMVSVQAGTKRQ", "assay": "Inhibition of human MDR1 expressed in MDCK-MDR1 cells assessed as calcein cell accumulation after 30 mins by spectrofluorimetry", "format": "cell-based", "how_it_was_run": "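Confluent MDCK-MDR1 monolayers given test compound (0.1-100 µM) for 30 min at 37 °C, then calcein-AM at 2.5 µM final for 30 min. Washed with ice-cold PBS and read at ex 485 / em 535 nm. Fluorescence rise over untreated basal level fitted against log dose to give EC50; n ≥ 3 experiments in duplicate.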"}}, "note": "pEC50: −log10 of the molar value.", "data": [{"smiles": "c1ccc2c(c1)ccn2CCCCN1CCN(C2CCCCC2)CC1", "values": [{"measurement": "pEC50", "setting": "[1]", "value": 4.15}, {"measurement": "pEC50", "setting": "Panc02", "value": "< 4.00"}, {"measurement": "pEC50", "setting": "MIA PaCa-2", "value": 4.10}, {"measurement": "pEC50", "setting": "[2]", "value": 4.17}, {"measurement": "pEC50", "setting": "ASPC1", "value": "< 4.00"}, {"measurement": "pEC50", "setting": "BXPC-3", "value": "< 4.00"}, {"measurement": "pEC50", "setting": "[3]", "value": 6.34}]}, {"smiles": "COc1cc2c(cc1OC)CN(CCCCn1ccc3ccccc31)CC2", "values": [{"measurement": "pEC50", "setting": "[1]", "value": 4.31}, {"measurement": "pEC50", "setting": "Panc02", "value": "< 4.00"}, {"measurement": "pEC50", "setting": "MIA PaCa-2", "value": 4.40}, {"measurement": "pEC50", "setting": "[2]", "value": 4.11}, {"measurement": "pEC50", "setting": "ASPC1", "value": "< 4.00"}, {"measurement": "pEC50", "setting": "BXPC-3", "value": "< 4.00"}, {"measurement": "pEC50", "setting": "[3]", "value": 5.22}]}]}
